A selection: hits, their analogues and other compounds. The true share with any hit is near 3.7%.
eIF4E-4G inh – inhibitors of eIF4E and eIF4G interaction in translation initiation; P63073+Q04637; TR-FRET eIF4E-eIF4GI(517-606) binding, 2 h; inhibition, % at 21.7 µM; 220,000 tested, 0.37% active; AID 782;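 further: 0% = full FRET control wells and 100% = background wells lacking eIF4GI fragment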
p47phox inh – blocks human p47phox regulatory protein of NADPH oxidases. inhibition, % at 24.7 µM. P14598. 220,000 tested, 0.53% active. p47phox/p22phox peptide binding, fluorescence polarization, 2 h;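 further: 0% = p47phox with labelled peptide and 100% = labelled peptide alone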
EBV gp42 inh – blocks Epstein-Barr virus glycoprotein 42 binding; Fluorescence polarization binding assay, mP read-out; 220,000 tested, 0.42% active; inhibition, % (tested at 21.74 µM); Q1HVG2; in the data active means inhibition above about 50%
WT yeast gro inh – growth inhibition of WT yeast, mitochondrial fusion screen; AID 1362; 190,000 tested, 2.1% active; mitochondrial fusion phenotypic screen, WT strain; inhibition, % at 10 µM; in the data active means inhibition above about 58%; tested in S. cerevisiae
RBBP9 inh – inhibitors of human serine hydrolase RBBP9; 220,000 tested, 0.2% active; O75884; inhibition, % at 7.94 µM; recombinant RBBP9, FP-Rh probe fluorescence polarization; AID 1515;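 active means inhibition above the campaign mean of all tested compounds plus 3 SD, cut at about 14% in these data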;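 further: plate controls were DMSO wells with RBBP9 for no effect and wells lacking RBBP9 protein for full effect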
Target sequence (O75884 whole entry, looked up): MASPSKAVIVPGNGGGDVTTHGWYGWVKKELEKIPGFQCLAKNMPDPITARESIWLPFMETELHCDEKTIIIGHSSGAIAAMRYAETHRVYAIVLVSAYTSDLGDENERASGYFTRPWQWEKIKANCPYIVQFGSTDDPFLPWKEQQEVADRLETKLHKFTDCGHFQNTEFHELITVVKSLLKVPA
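Measured by – fluorescence polarization · Test system – RBBP9 protein · Input – 2.5 µM RBBP9 dispensing solution, before mixing · Measure – percent inhibition from mP, scaled between DMSO and no-protein wells · Benchmarks – DMSO-treated enzyme wells and wells lacking RBBP9 · Times – preincubation 30 min plus labeling 45 min at 25 °C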
14-3-3 Bad inh – disrupts binding of bovine 14-3-3 zeta to phospho-Bad peptide. P63103. TR-FRET 14-3-3zeta/Dy647-pBad peptide displacement, 1 h. inhibition, % at 21.7 µM. 220,000 tested, 0.71% active;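 active means inhibition above about 70%, limit read from the data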;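 further: 0% = full 14-3-3 plus peptide FRET controls and 100% = background without 14-3-3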
Target sequence (P63103 whole entry, looked up): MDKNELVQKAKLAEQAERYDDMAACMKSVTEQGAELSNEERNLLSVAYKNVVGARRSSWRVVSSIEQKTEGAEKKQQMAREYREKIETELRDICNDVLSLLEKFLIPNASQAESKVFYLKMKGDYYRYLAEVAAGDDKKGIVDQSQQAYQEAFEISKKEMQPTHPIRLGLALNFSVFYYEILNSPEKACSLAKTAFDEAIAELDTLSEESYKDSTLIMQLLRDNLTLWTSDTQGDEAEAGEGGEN
* hit, by the source's call; nt = no result shown; [ ] = another dose, or the depositor's remark.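 How the source made its calls, unless noted: active means inhibition above about 30% (limit read from the data); inactive means the rest.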

SMILES | eIF4E-4G inh | p47phox inh | EBV gp42 inh | WT yeast gro inh | RBBP9 inh | 14-3-3 Bad inh
Cc1nn(-c2ccccc2)c(Cl)c1/C=N/NS(=O)(=O)c1ccc(Br)cc1 | 1 | -8 | 5 | 58* | -7 | 1
OCCN1CCN(CC(O)COc2ccc3ccccc3c2)CC1 (configuration not stated) | 5 | -5 | -14 | -11 | 0 | 17
CC1CCC2C(=O)N(c3ccc(Cc4ccncc4)cc3)C(=O)C2C1 (configuration not stated) | 0 | nt | -12 | 1 | -6 | -7
O=C(CSc1nnc(CNC(=O)c2c(F)cccc2Cl)o1)Nc1ccc2c(c1)OCO2 | 0 | 31* | 6 | 1 | 2 | -21
CS(=O)(=O)N1CCCC(C(=O)N2CCN(c3cccc(Cl)c3)CC2)C1 (configuration not stated) | 4 | -12 | -5 | -8 | -2 | -4
Cn1nnc(NC(=S)NC(=O)c2ccc(-c3ccc(Br)cc3)o2)n1 | -3 | 2 | 7 | 59* | -10 | 6
CCc1nc(C)cc2c1sc1ccccc12 | -2 | 1 | -26 | nt | 0 | 5
CCOc1ccc(/C=N/NC(=O)Cc2cccs2)cc1 | 1 | -10 | -12 | nt | -7 | -7
Cc1nn(C(=O)C2CC2)c(C)c1Sc1ccc(Cl)cc1 | 2 | -4 | -8 | 79* | -4 | -1
CC(C)(C)c1ccc(C(CC(=O)O)NC(=O)Cc2ccc(F)cc2)cc1 (configuration not stated) | 2 | 0 | -3 | 4 | -1 | -3
O=C(N/N=C/c1ccccc1[N+](=O)[O-])c1cnccn1 | -3 | -2 | -5 | nt | -2 | -5
CC(c1cccs1)N(Cc1ccco1)C(=O)Nc1ccc(Cl)c(Cl)c1 (configuration not stated) | 6 | -17 | -6 | 64* | -17 | -6
CCc1ccc2ncc(S(=O)(=O)c3ccc(C)c(C)c3)c(N3CCCC3)c2c1 | 7 | -32 | 7 | 72* | -8 | -4
O=C(CN1CCc2ccccc2C1)Nc1ccccc1N1CCCCCC1 | 7 | 1 | 8 | 61* | -2 | 23
O=C(O)[C@H](Cc1ccccc1)NC(=O)C(c1ccccc1)(c1ccccc1)c1ccccc1 | -1 | -2 | -9 | 4 | 5 | 88*
Oc1ccc(CCc2n[nH]c(=S)n2-c2ccc(F)cc2)cc1 | 6 | -14 | -20 | nt | 1 | -18
Cc1cc(C)nc(NS(=O)(=O)c2ccc(Br)cc2)n1 | 1 | 4 | -7 | -4 | -6 | 85*
Cc1cccc(Oc2cc(N)cc([N+](=O)[O-])c2)c1 | 7 | -5 | -11 | 3 | 7 | 15
Cc1ccc(SCc2cc(=O)n(C)[nH]2)cc1 | -2 | -10 | -6 | 4 | -3 | -16
Cc1ccc(OCC(O)Cn2c3ccccc3c3ccccc32)cc1 (configuration not stated) | -4 | -7 | -5 | 47 | -4 | -3
CNc1cc(CSC)nc(SCc2ccc(Cl)cc2Cl)n1 | 6 | -11 | -4 | 85* | -5 | -7
CC1=CC(C)(C)N(C(=O)CCl)c2cc(C)ccc21 | 1 | -6 | -18 | -29 | -2 | -9
COc1ccc(C2C(C(=O)c3ccccc3)=C(C)Nc3nc4ccccc4n32)cc1OC (configuration not stated) | 4 | 34* | -17 | -10 | -6 | 15
CN1/C(=C\C(=S)Nc2ccccc2)C(C)(C)c2ccccc21 | 1 | -85 | 0 | 61* | -10 | 4
CSCC[C@H](NC(=O)C1CCN(S(=O)(=O)c2ccc(C)cc2)CC1)C(=O)NC1CCS(=O)(=O)C1 (some centres not stated) | -2 | -7 | -7 | -7 | -8 | -2
SMILES | eIF4E-4G inh | p47phox inh | EBV gp42 inh | WT yeast gro inh | RBBP9 inh | 14-3-3 Bad inh
CCN1/C(=C/c2ccc3ccccc3[n+]2CC)C=Cc2ccccc21 | 46*[fluorescence artefact?] | -182 | -60 | 83* | -13 | 41
C/C(CCC12CC3CC(CC(C3)C1)C2)=N\NC(N)=S | 3 | 1 | -7 | 78* | 1 | -15
COc1ccc(-c2nc3ccccc3n2Cc2ccc(C)cc2)cc1 | 1 | -4 | -9 | 42 | -9 | 6
FC(F)(F)c1nnc2n1N=C(c1cccs1)CS2 | 0 | 0 | -7 | -11 | -6 | -13
COc1ccc(Nc2nc(-c3cccs3)cs2)c(OC)c1 | 6 | -6 | 2 | 32 | -7 | 78*
N#CC1=C(N)C(C#N)(C#N)[C@H](c2ccoc2)[C@H]2CN(Cc3ccccc3)CC=C12 | -2 | -16 | 90* | 6 | -8 | -8
Cc1ccc(C2NC(c3ccc(C)cc3)C(C)C(=NO)C2C)cc1 (configuration not stated) | 8 | -18 | -9 | 83* | -3 | -6
CCn1c(SCC(=O)Nc2ccc(C(C)=O)cc2)nc2nc3c(cc2c1=O)CCCC3 | 51* | 7 | 16 | -14 | 4 | 42
Cc1ccc(SCCC(=O)Nc2ccc(Br)c(C)c2)cc1 | 4 | -6 | 2 | 42 | -12 | -16
Cc1ccc(Nc2nc(NCc3ccco3)c3ccccc3n2)cc1 | -1 | -8 | 17 | 94* | 2 | 11
Cc1c(N2C(=O)c3cccc4cccc(c34)C2=O)c(=O)n(-c2ccccc2)n1C | -10 | 5 | -9 | 97* | 1 | -3
CC1CCCN(C2=C(NS(=O)(=O)c3ccc(Cl)cc3)C(=O)c3ccccc3C2=O)C1 (configuration not stated) | 1 | 50* | -6 | 15 | -6 | 6
O=S(=O)(c1ccc(N2CCOCC2)cc1)N1CCOCC1 | 1 | -12 | -18 | 13 | -4 | 26
CC1(C)Cc2c(sc3nc(-c4ccccc4)oc(=O)c23)CO1 | 5 | -9 | -2 | -2 | -6 | -8
O=C(O)CCC(=O)N(Cc1ccco1)C1CC(=O)N(c2ccccc2)C1=O (configuration not stated) | -4 | -8 | -11 | nt | -4 | -1
Cc1ccc(NC(=O)CCC(=O)N/N=C/c2cccs2)cc1 | -3 | -119 | -1 | 1 | 2 | 86*
Cn1cccc1/C=C1\CCc2ccccc2C1=O | -1 | -7 | -6 | 60* | -6 | -15
CCNc1cccc2c1C(=O)N(C)C2=O | -3 | -11 | 160* | -14 | -6 | -3
Cc1ccc(NC(=O)Nc2ccno2)cc1 | -2 | -2 | -7 | nt | -6 | -2
Cc1ccc2nc(-c3ccccn3)c(NC3CCCC3)n2c1 | 2 | 0 | -12 | 74* | -12 | -16
Cc1nn(C)c(C)c1NC(=O)c1ccccc1NC(=O)Nc1ccccc1 | -12 | 6 | -7 | nt | -7 | 0
O=[N+]([O-])c1cccc(S(=O)(=O)Nc2ccc(Cc3ccncc3)cc2)c1 | -4 | -14 | 3 | nt | -3 | 2
